Assay results: ChEMBL document CHEMBL1667815, “Pharmacophore models based studies on the affinity and selectivity toward 5-HT1A with reference to α1-adrenergic receptors among arylpiperazine derivatives of phenytoin” (Bioorg Med Chem, 2011)

Legend:
[1] = biological target: T1, 5-hydroxytryptamine receptor 1A (Rattus norvegicus) (UniProt P19327); experiment: Displacement of [3H]-8-OH-DPAT from 5-HT1A receptor in rat hippocampal membranes by liquid scintillation counting; type: cell membranes; conditions: Hippocampus, Membrane
T1 sequence (whole entry): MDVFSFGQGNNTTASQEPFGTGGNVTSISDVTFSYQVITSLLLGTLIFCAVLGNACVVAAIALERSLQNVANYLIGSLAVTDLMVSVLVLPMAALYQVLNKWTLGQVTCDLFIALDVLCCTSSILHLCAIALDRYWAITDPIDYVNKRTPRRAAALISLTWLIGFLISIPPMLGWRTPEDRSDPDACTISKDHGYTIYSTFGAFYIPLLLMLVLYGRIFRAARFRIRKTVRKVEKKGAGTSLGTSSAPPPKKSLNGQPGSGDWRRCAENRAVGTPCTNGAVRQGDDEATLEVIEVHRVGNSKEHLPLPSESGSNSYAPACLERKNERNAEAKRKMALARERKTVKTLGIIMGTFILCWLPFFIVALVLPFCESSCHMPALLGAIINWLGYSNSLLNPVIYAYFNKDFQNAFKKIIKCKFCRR
Method in brief: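 Native 5-HT1A sites in rat hippocampal membranes, labelled with [3H]-8-OH-DPAT (170.2 Ci/mmol). Each compound was tested at two concentrations (0.1 and 1), each in triplicate. Bound radioactivity was counted by liquid scintillation. Ks values were estimated from three independent binding experiments and reproduced within 20%.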

Rattus norvegicus = species: Rattus norvegicus; experiment: Selectivity ratio of Ki for alpha1-adrenergic receptor in rat cerebral cortex membranes to Ki for 5-HT1A receptor in rat hippocampal membranes; type: cell membranes; conditions: Membrane
[2] = biological target: T2, Adrenergic receptor alpha-1 (Rattus norvegicus, UniProt P15823+P23944+P43140); experiment: Displacement of [3H]-prazosin from alpha1-adrenergic receptor in rat cerebral cortex membranes after 30 mins by scintillation counting; type: cell membranes, Membrane
T2 sequence (P15823 whole entry): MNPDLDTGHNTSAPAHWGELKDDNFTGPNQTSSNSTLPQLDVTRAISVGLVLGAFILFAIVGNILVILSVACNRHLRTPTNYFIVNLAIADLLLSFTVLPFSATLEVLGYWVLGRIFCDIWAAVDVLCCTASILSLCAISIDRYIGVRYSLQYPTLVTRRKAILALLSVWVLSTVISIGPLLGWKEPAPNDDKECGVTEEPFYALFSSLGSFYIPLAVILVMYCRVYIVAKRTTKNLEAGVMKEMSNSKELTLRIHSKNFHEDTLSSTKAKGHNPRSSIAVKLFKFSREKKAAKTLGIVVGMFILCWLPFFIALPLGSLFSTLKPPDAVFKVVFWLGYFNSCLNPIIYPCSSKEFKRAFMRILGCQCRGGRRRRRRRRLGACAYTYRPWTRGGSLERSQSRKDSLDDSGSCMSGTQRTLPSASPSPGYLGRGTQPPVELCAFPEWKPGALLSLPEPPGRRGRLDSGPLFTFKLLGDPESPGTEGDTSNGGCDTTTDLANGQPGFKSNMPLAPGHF
T2 sequence (P23944 whole entry): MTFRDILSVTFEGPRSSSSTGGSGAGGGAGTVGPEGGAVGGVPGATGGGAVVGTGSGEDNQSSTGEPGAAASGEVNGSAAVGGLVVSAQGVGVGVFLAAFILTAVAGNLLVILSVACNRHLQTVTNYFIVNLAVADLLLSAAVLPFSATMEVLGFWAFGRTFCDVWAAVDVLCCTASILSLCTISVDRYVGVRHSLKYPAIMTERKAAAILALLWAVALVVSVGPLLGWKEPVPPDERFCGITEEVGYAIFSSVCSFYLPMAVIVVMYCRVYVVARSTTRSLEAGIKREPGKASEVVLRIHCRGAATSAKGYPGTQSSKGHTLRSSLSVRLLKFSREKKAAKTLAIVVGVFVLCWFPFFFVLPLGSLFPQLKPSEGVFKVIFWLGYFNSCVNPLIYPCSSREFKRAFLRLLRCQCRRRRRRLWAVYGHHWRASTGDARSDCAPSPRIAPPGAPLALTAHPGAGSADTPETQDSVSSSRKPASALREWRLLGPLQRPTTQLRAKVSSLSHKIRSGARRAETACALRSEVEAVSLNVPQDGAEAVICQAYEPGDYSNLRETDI
T2 sequence (P43140 whole entry): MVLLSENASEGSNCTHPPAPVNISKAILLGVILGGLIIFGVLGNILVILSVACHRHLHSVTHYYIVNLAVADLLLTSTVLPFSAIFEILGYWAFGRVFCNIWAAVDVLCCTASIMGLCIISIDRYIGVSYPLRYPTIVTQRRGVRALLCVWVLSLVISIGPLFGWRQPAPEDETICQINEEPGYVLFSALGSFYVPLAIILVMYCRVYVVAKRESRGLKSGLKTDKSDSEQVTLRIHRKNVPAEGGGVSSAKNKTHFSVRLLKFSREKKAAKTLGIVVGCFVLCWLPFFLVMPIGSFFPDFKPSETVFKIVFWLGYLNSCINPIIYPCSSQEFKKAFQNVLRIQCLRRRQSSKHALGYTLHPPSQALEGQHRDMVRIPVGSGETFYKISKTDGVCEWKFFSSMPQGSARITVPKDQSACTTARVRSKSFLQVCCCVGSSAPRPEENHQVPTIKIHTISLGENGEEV

[3] = biological target: Adrenergic receptor alpha-1 (Rattus norvegicus) (UniProt P15823+P23944+P43140); conditions: Wistar, Thoracic aorta

| Compound | Ks [1] [nM] | Ratio (Rattus norvegicus) | Ki [2] [µM] | pKb [3] |
| --- | --- | --- | --- | --- |
| CCOc1ccccc1N1CCN(CC(CN2C(=O)N(C)C(=O)C2(c2ccccc2)c2ccccc2)OC(C)=O)CC1 (racemic) | 38 | – | – | – |
| CCOc1ccccc1N1CCN(CC(O)CN2C(=O)N(C)C(=O)C2(c2ccccc2)c2ccccc2)CC1 (racemic) | 7 | 17.4 | – | – |
| CCOc1ccccc1N1CCN(CC(O)CN2C(=O)N(C(C)C(=O)OC)C(=O)C2(c2ccccc2)c2ccccc2)CC1 (racemic) | 28 | – | – | – |
| COc1ccccc1N1CCN(CC(O)CN2C(=O)N(CC(=O)O)C(=O)C2(c2ccccc2)c2ccccc2)CC1.Cl (racemic) | 575 | 8.35 | 4.8 | – |
| COC(=O)CN1C(=O)N(CC(O)CN2CCN(c3ccccc3OC)CC2)C(c2ccccc2)(c2ccccc2)C1=O (racemic) | 86 | 2.29 | – | – |
| CCOc1ccccc1N1CCN(CC(O)CN2C(=O)N(CC(=O)OC)C(=O)C2(c2ccccc2)c2ccccc2)CC1 (racemic) | 37 | – | – | – |
| CCOC(=O)CN1C(=O)N(CC(O)CN2CCN(c3ccccc3OC)CC2)C(c2ccccc2)(c2ccccc2)C1=O (racemic) | 88 | – | – | – |
| CCN1C(=O)N(CC(O)CN2CCN(c3ccccc3)CC2)C(c2ccccc2)(c2ccccc2)C1=O (racemic) | 610 | – | – | – |
| COC(=O)C(C)N1C(=O)N(CC(O)CN2CCN(c3ccccc3OC)CC2)C(c2ccccc2)(c2ccccc2)C1=O (racemic) | 104 | 1 | – | – |
| COc1ccccc1N1CCN(CC(O)CN2C(=O)N(C)C(=O)C2(c2ccccc2)c2ccccc2)CC1 (racemic) | 22 | – | – | – |
| CCOC(=O)C(C)N1C(=O)N(CC(O)CN2CCN(c3ccccc3OC)CC2)C(c2ccccc2)(c2ccccc2)C1=O (racemic) | 30 | 4.52 | – | – |
| COc1ccccc1N1CCN(CC(O)CN2C(=O)NC(=O)C2(c2ccccc2)c2ccccc2)CC1 (racemic) | 95 | – | – | – |
| CCOc1ccccc1N1CCN(CC(O)CN2C(=O)NC(=O)C2(c2ccccc2)c2ccccc2)CC1 (racemic) | 83 | – | – | 7.44 |
| O=C1NC(=O)C(c2ccccc2)(c2ccccc2)N1CC(O)CN1CCN(c2ccccc2)CC1 (racemic) | 573 | – | – | – |
